Results from ChEMBL document CHEMBL1125879, “Synthesis and antimalarial activity of 2-aziridinyl- and 2,3-bis(aziridinyl)-1,4-naphthoquinonyl sulfonate and acylate derivatives” (J Med Chem, 1991).

Assay: In vitro antimalarial activity against human malaria parasite, P falciparum (Vietnam Smith strain)
Type: functional, Plasmodium falciparum
Method in brief: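 P. falciparum in infected erythrocytes, semisynchronized cultures, initial parasitemia 1-3%, in RPMI 1640 with 25 mM HEPES, bicarbonate, 5% pooled calf serum; agents from 10^-2 M DMSO stocks at various concentrations, 48 h exposure with 1 μCi [3H]hypoxanthine per well throughout. Filter-harvested, scintillation counted. IC50 = 50% drop in incorporation vs drug-free controls, graphic extrapolation, mean of 2-4 observations.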

SMILES	IC50
CN(C)c1cccc2c(S(=O)(=O)Oc3cccc4c3C(=O)C=C(N3CC3)C4=O)cccc12	0.29 µM
CS(=O)(=O)Oc1cccc2c1C(=O)C(N1CC1)=C(N1CC1)C2=O	3.2 µM
Cc1ccc(S(=O)(=O)Oc2cccc3c2C(=O)C(N2CC2)=C(N2CC2)C3=O)cc1	4.6 µM
Cc1ccc(S(=O)(=O)Oc2cccc3c2C(=O)C=C(N2CC2)C3=O)cc1	0.2 µM
CC1(C)C2CCC1(CS(=O)(=O)Oc1cccc3c1C(=O)C(N1CC1)=C(N1CC1)C3=O)C(=O)C2 (centres undefined)	6 µM
O=C1C(N2CC2)=C(N2CC2)C(=O)c2c(O)cccc21	1.6 µM
CN(C)c1cccc2c(S(=O)(=O)Oc3cccc4c3C(=O)C(N3CC3)=C(N3CC3)C4=O)cccc12	3 µM
O=C1C(N2CC2)=C(N2CC2)C(=O)c2c(OS(=O)(=O)Cc3ccccc3)cccc21	2.4 µM
Cc1cc(C)c(S(=O)(=O)Oc2cccc3c2C(=O)C(N2CC2)=C(N2CC2)C3=O)c(C)c1	3.9 µM
CC1=C(N2CC2)C(=O)c2c(OS(=O)(=O)c3ccc(C(C)(C)C)cc3)cccc2C1=O	3.6 µM
O=C(Oc1cccc2c1C(=O)C=C(N1CC1)C2=O)c1ccccc1	0.45 µM
CCc1ccc(S(=O)(=O)Oc2cccc3c2C(=O)C=C(N2CC2)C3=O)cc1	0.096 µM
O=C1C(N2CC2)=C(N2CC2)C(=O)c2c(OS(=O)(=O)c3ccc(Br)cc3)cccc21	3.7 µM
O=C1C(N2CC2)=CC(=O)c2c(OS(=O)(=O)c3ccc(I)cc3)cccc21	0.33 µM
CN(C)S(=O)(=O)Oc1cccc2c1C(=O)C=C(NCCCl)C2=O	2.2 µM
O=C1C(N2CC2)=CC(=O)c2c(OS(=O)(=O)/C=C/c3ccccc3)cccc21	0.17 µM
O=C(Oc1cccc2c1C(=O)C(N1CC1)=C(N1CC1)C2=O)c1cccs1	2.6 µM
O=C1C(NCCCl)=CC(=O)c2c(OS(=O)(=O)Cc3ccccc3)cccc21	6.5 µM
O=C(Oc1cccc2c1C(=O)C=C(N1CC1)C2=O)c1ccc(Cl)cc1	0.53 µM
CC1=C(N2CC2)C(=O)c2c(O)cccc2C1=O	1.5 µM
O=C1C(N2CC2)=CC(=O)c2c(OS(=O)(=O)c3cccc4ccccc34)cccc21	0.13 µM
COc1ccc(C(=O)Oc2cccc3c2C(=O)C=C(N2CC2)C3=O)cc1	0.54 µM

SMILES	IC50
O=C1C(N2CC2)=C(N2CC2)C(=O)c2c(OS(=O)(=O)/C=C/c3ccccc3)cccc21	5.8 µM
CCc1ccc(S(=O)(=O)Oc2cccc3c2C(=O)C(N2CC2)=C(N2CC2)C3=O)cc1	4 µM
CC(C)c1cc(C(C)C)c(S(=O)(=O)Oc2cccc3c2C(=O)C(N2CC2)=C(N2CC2)C3=O)c(C(C)C)c1	3 µM
O=C1C(N2CC2)=CC(=O)c2c(O)cccc21	0.088 µM
O=C1C(N2CC2)=C(N2CC2)C(=O)c2c(OS(=O)(=O)c3ccccc3)cccc21	5.8 µM
O=C1C(N2CC2)=C(N2CC2)C(=O)c2c(OS(=O)(=O)c3ccc(I)cc3)cccc21	4.1 µM
O=C1C(N2CC2)=C(N2CC2)C(=O)c2c(OS(=O)(=O)c3ccc(Cl)cc3)cccc21	3.2 µM
O=C1C(N2CC2)=C(N2CC2)C(=O)c2c(OS(=O)(=O)c3cccc4ccccc34)cccc21	3.4 µM
O=C1C(N2CC2)=C(N2CC2)C(=O)c2c(OS(=O)(=O)CCCCl)cccc21	3 µM
CCCCCCCCCCCCCCCCS(=O)(=O)Oc1cccc2c1C(=O)C(N1CC1)=C(N1CC1)C2=O	20 µM
O=C1C(N2CC2)=C(N2CC2)C(=O)c2c(OS(=O)(=O)c3ccc([N+](=O)[O-])cc3)cccc21	7.6 µM
O=C1C(N2CC2)=CC(=O)c2c(OS(=O)(=O)c3cccc4cccnc34)cccc21	0.43 µM
O=C1C(N2CC2)=CC(=O)c2c(OS(=O)(=O)c3cccs3)cccc21	0.47 µM
C/N=C1\C=C(O)c2c(O)cccc2C1=O	3.7 µM
COc1ccc(C(=O)Oc2cccc3c2C(=O)C(N2CC2)=C(N2CC2)C3=O)cc1	3.7 µM
O=C(Oc1cccc2c1C(=O)C(N1CC1)=C(N1CC1)C2=O)c1ccccc1	2.6 µM
O=C(Oc1cccc2c1C(=O)C(N1CC1)=C(N1CC1)C2=O)c1ccc(F)cc1	4.4 µM
Cc1ccc(C(=O)Oc2cccc3c2C(=O)C=C(N2CC2)C3=O)cc1	0.62 µM
O=C1/C(=N/CCCl)C=C(O)c2c(O)cccc21	4.3 µM
COc1ccc(S(=O)(=O)Oc2cccc3c2C(=O)C=C(N2CC2)C3=O)cc1	0.16 µM
Cc1ccc(C(=O)Oc2cccc3c2C(=O)C(N2CC2)=C(N2CC2)C3=O)cc1	4.4 µM
O=C(Oc1cccc2c1C(=O)C=C(N1CC1)C2=O)c1ccc(F)cc1	0.49 µM

SMILES	IC50
O=C(Oc1cccc2c1C(=O)C=C(N1CC1)C2=O)c1ccco1	0.49 µM
COc1cc(C(=O)Oc2cccc3c2C(=O)C=C(N2CC2)C3=O)cc(OC)c1OC	0.16 µM
CN(C)c1cccc2c(S(=O)(=O)Oc3cccc4c3C(=O)C=C(NCCCl)C4=O)cccc12	2.9 µM
O=C(Oc1cccc2c1C(=O)C(N1CC1)=C(N1CC1)C2=O)c1cc(Cl)sc1Cl	3.9 µM
CC(C)(C)c1ccc(S(=O)(=O)Oc2cccc3c2C(=O)C=C(N2CC2)C3=O)cc1	0.024 µM
O=C1C(N2CC2)=CC(=O)c2c(OS(=O)(=O)c3ccc(F)cc3)cccc21	0.14 µM
O=C(Oc1cccc2c1C(=O)C(N1CC1)=C(N1CC1)C2=O)c1ccco1	4.6 µM
O=C1C(N2CC2)=C(N2CC2)C(=O)c2c(OS(=O)(=O)c3ccc([N+](=O)[O-])c([N+](=O)[O-])c3)cccc21	2.4 µM
O=C1C(N2CC2)=CC(=O)c2c(OS(=O)(=O)c3ccccc3)cccc21	0.23 µM
CC(C)c1cc(C(C)C)c(S(=O)(=O)Oc2cccc3c2C(=O)C=C(N2CC2)C3=O)c(C(C)C)c1	0.28 µM
CN(C)C1=CC(=O)c2c(O)cccc2C1=O	1.6 µM
O=C1C(N2CC2)=C(N2CC2)C(=O)c2c(OC(=O)C34CC5CC(CC(C5)C3)C4)cccc21	5.4 µM
O=C(Oc1cccc2c1C(=O)C(N1CC1)=C(N1CC1)C2=O)c1ccc(Cl)cc1	1.7 µM
O=C(Oc1cccc2c1C(=O)C=C(N1CC1)C2=O)c1cccs1	0.47 µM
CS(=O)(=O)Oc1cccc2c1C(=O)C=C(NCCCl)C2=O	8.5 µM
COc1cc(C(=O)Oc2cccc3c2C(=O)C(N2CC2)=C(N2CC2)C3=O)cc(OC)c1OC	3.4 µM
O=C1C=CC(=O)c2c(O)cccc21 [JUGLONE]	3.7 µM
O=C1C=C(O)C(=O)c2ccccc21 [LAWSONE]	100 µM
CC1=CC(=O)c2ccccc2C1=O [MENADIONE]	3.4 µM
CC1=CC(=O)c2c(O)cccc2C1=O [PLUMBAGIN]	2.4 µM
